The structures appear in SMILES notation.

Assay [1] has as its target Phosphodiesterase 3 (Homo sapiens, UniProt Q14432+Q13370). Nature of the assay: Inhibition of human platelet PDE by inhibiting cyclic Adenosine monophosphate (cAMP) hydrolysis.
The species named for assay [2] is Oryctolagus cuniculus. Nature of the assay: Inhibition of platelet aggregation using collagen as activating agent in rabbit platelet rich plasma (PRP). It counts as functional. An outline of the steps: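 Rabbit platelet-rich plasma, aggregation triggered by ADP or collagen after 3 min preincubation of PRP with drug. Single or duplicate determinations, reference agent included.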

Assay [3] concerns the target cGMP-dependent 3',5'-cyclic phosphodiesterase (Homo sapiens, UniProt O00408). Nature of the assay: Inhibition of human platelet PDE by inhibiting cyclic Guanosine monophosphate (cGMP) hydrolysis.

Sequence of cGMP-dependent 3',5'-cyclic phosphodiesterase (O00408 whole entry): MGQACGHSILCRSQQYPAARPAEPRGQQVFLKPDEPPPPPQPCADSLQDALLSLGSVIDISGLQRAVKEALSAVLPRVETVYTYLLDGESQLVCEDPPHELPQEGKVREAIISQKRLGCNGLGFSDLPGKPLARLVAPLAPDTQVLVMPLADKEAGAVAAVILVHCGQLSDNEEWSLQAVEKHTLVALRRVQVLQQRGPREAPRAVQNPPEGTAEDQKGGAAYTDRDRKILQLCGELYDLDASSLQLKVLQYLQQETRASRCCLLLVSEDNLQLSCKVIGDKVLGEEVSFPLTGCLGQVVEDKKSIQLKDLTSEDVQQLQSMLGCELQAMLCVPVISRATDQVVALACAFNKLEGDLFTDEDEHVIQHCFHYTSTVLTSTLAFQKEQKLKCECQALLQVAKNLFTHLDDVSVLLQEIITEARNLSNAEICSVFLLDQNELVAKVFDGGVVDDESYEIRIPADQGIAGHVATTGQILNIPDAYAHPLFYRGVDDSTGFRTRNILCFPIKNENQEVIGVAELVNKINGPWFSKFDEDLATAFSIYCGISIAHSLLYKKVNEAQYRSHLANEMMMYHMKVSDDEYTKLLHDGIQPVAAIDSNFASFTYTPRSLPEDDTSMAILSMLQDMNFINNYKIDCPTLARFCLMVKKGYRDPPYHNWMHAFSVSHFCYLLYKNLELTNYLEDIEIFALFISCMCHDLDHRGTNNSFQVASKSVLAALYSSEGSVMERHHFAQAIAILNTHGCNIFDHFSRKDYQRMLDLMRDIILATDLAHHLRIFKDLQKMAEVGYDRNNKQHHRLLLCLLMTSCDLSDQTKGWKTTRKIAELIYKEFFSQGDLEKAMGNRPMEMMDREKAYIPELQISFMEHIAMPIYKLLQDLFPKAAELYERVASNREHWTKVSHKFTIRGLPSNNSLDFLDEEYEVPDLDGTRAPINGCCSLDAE

`O=C(O)C1CCN(C(=O)CCCOc2ccc3[nH]c4nc(O)nc-4cc3c2)CC1` yielded an IC50 in assay [1] of 20 nM. Besides, the EC50 in assay [2] was 180 nM.
The corresponding values for `Oc1nc2cc3cc(OCCCCc4nnn[nH]4)ccc3[nH]c-2n1` are 10 nM and 1010 nM.
As to `COC(=O)CCCCOc1ccc2[nH]c3nc(O)nc-3cc2c1`, the IC50 in assay [3] is over 100000 nM.
Consider `O=C(CCCOc1ccc2[nH]c3nc(O)nc-3cc2c1)NC1CCCC1`, for which the IC50 in assay [1] was 20 nM. This compound also came in with a concentration giving a half-maximal response (EC50) in assay [2] of 4 nM.
The corresponding values for `O=C(CCCCc1ccc2[nH]c3nc(O)nc-3cc2c1)NC12C[C@H]3C[C@@H](C1)C[C@@H](C2)C3` are 6 nM and 300 nM.
In the case of `COC(=O)CCCCOc1ccc2nc3nc(O)n(C)c3cc2c1`, the IC50 came out at 5000 nM in assay [1] and 100000 nM in assay [3].
Regarding `CCOC(=O)CCCOc1ccc2c(c1)CN1CC(=O)NC1=N2`, the IC50 in assay [1] was 70 nM.
With `CN(C(=O)CCCCCOc1ccc2nc3[nH]c(=O)[nH]c3cc2c1)C1CCCCC1`, the half-inhibitory concentration (IC50) worked out at 3 nM in assay [1] and 7000 nM in assay [3]. The midpoint of the response in assay [2], the EC50, lay at 6 nM.
In assay [3], `Cn1c(O)nc2nc3ccc(OCCCC(=O)N4CCCCC4)cc3cc21` displayed an IC50 of 60000 nM. For the same compound, in assay [2], the EC50 came out at 2440 nM.
`CCOC(=O)CN(C(=O)CCCOc1ccc2[nH]c3nc(O)nc-3cc2c1)C1CCCCC1`: the IC50 in assay [1] is 2 nM; in assay [3], 3000 nM. Further, the EC50 in assay [2] came to 9 nM.
With `COC(=O)CCCCCOc1ccc2nc3[nH]c(=O)[nH]c3cc2c1`, the 50% inhibitory concentration (IC50) in assay [1] was 60 nM; in assay [3] it was over 100000 nM. The concentration for a half-maximal effect (EC50) in assay [2] is 27 nM.
In assay [1], `CC(=O)OCCOc1ccc2[nH]c3nc(O)nc-3cc2c1` had a concentration for half-maximal inhibition (IC50) of 30 nM. Moreover, it took 70 nM to reach a half-maximal effect in assay [2] (EC50).
With `Cn1c(O)nc2nc3ccc(OCCCCC(=O)O)cc3cc21`, the IC50 in assay [1] turned out to be 80 nM; in assay [3], 10000 nM. This compound registered an EC50 in assay [2] of over 100000 nM.
Compound `O=C(CCCOc1ccc2nc3[nH]c(=O)[nH]c3cc2c1)N1CCOCC1` returned a half-inhibitory concentration (IC50) in assay [3] of 40000 nM. Also, the 50% effective concentration (EC50) in assay [2] came to 20 nM.
In the case of `CCOC(=O)CCc1ccc2[nH]c3nc(O)nc-3cc2c1`, in assay [1], the IC50 worked out at 600 nM. Besides, in assay [2], the response was half-maximal at 140 nM (EC50).
In the case of `Cn1c(=O)n(C)c2nc3ccc(OCCCC(=O)O)cc3cc21`, the IC50 in assay [1] came out at 4000 nM. Besides, the response in assay [2] was half-maximal at 1250 nM (EC50).
The corresponding values for `CN(C(=O)CCCOc1ccc2c(c1)CN1CC(=O)NC1=N2)C1CCCCC1` [LIXAZINONE] are 3 nM and 80 nM.
Consider `CN(C(=O)CCCOc1ccc2nc3nc(O)n(C)c3cc2c1)C1CCCCC1`, for which the IC50 is 200 nM in assay [1] and 8000 nM in assay [3]. Besides, in assay [2], the response was half-maximal at 40 nM (EC50).
`O=C(O)CN(C(=O)CCCOc1ccc2[nH]c3nc(O)nc-3cc2c1)C1CCCCC1` gave an IC50 in assay [1] of 0.3 nM. For the same compound, in assay [2], the EC50 was found to be 460 nM.
For `CN(C(=O)CCCCOc1ccc2[nH]c3nc(O)nc-3cc2c1)C1CCCCC1`, the values for the half-inhibitory concentration (IC50) in assay [1] and in assay [3] were 2 nM and 5000 nM, respectively. In addition, the EC50 in assay [2] was 0.2 nM.
Compound `N#CCCCOc1ccc2[nH]c3nc(O)nc-3cc2c1` returned a concentration for half-maximal inhibition (IC50) in assay [1] of 6 nM. Moreover, the midpoint of the response in assay [2], the EC50, lay at 33 nM.
The corresponding values for `O=C(CCCCc1ccc2[nH]c3nc(O)nc-3cc2c1)NC1CCCCC1` are 300 nM and 190 nM.
The corresponding values for `COC(=O)CCCOc1ccc2nc3c(cc2c1)nc(O)n3C` are 2000 nM and 170 nM.
The corresponding values for `N#CCCCCOc1ccc2[nH]c3nc(O)nc-3cc2c1` are 100 nM and 130 nM.
Take `O=C(O)CCCCOc1ccc2nc3[nH]c(=O)[nH]c3cc2c1`: in assay [3], the half-inhibitory concentration (IC50) came out at 30000 nM. In assay [2], the EC50 is over 106000 nM.
`Oc1nc2cc3cc(OCCCc4nnn[nH]4)ccc3[nH]c-2n1` came in with an IC50 in assay [1] of 3 nM. Moreover, in assay [2], the response was half-maximal at 1580 nM (EC50).
`NC(=O)CCCOc1ccc2[nH]c3nc(O)nc-3cc2c1`: the figures for the IC50 in assay [1] and in assay [3] were 8 nM and over 100000 nM, respectively. In assay [2], this compound yielded a concentration giving a half-maximal response (EC50) of 2520 nM.
For the compound `COC(=O)CCCOc1ccc2nc3[nH]c(=O)n(C)c3cc2c1`, the IC50 in assay [3] stood at 100000 nM.
Consider `CC(=O)OCCCOc1ccc2[nH]c3nc(O)nc-3cc2c1`, for which, in assay [1], the IC50 was found to be 100 nM. For the same compound, the EC50 in assay [2] amounted to 30 nM.
The corresponding values for `OCC(O)COc1ccc2[nH]c3nc(O)nc-3cc2c1` (stereo not given) are 20 nM and 64 nM.
The corresponding values for `CN(C(=O)CCCOc1ccc2nc3c(cc2c1)n(C)c(=O)n3C)C1CCCCC1` are 5000 nM and 13400 nM.
For `CC(=O)CCCOc1ccc2[nH]c3nc(O)nc-3cc2c1`, the IC50 in assay [1] turned out to be 80 nM. In assay [2], this compound yielded an EC50 of 70 nM.
In the case of `O=c1[nH]c2cc3cc(OCCCS(=O)(=O)c4ccccc4)ccc3nc2[nH]1`, the half-maximal inhibitory concentration (IC50) is 2 nM in assay [1] and over 100000 nM in assay [3]. The compound further returned a 50% effective concentration (EC50) in assay [2] of 50 nM.
Turning to `CC(=O)OCCCCOc1ccc2[nH]c3nc(O)nc-3cc2c1`, the IC50 in assay [1] turned out to be 40 nM. This compound also returned an EC50 in assay [2] of 320 nM.
The corresponding values for `CCOC(=O)CCCOc1ccc2[nH]c3nc(O)nc-3cc2c1` are 20 nM and 20 nM.
Consider `CN(C(=O)CCCOc1ccc2[nH]c3nc(O)nc-3cc2c1)C1CCCCCC1`, for which the concentration giving a half-maximal response (EC50) in assay [2] came out at 5 nM. That is a single-digit nanomolar value.
Compound `O=C(O)CCCOc1ccc2c(c1)CN1CC(=O)NC1=N2` gave an IC50 in assay [1] of 40 nM. Besides, the EC50 in assay [2] was 3460 nM.
In turn, `CCOC(=O)COc1ccc2[nH]c3nc(O)nc-3cc2c1` displayed a concentration for a half-maximal effect (EC50) in assay [2] of 7600 nM.
Consider `O=C(O)CCCCc1ccc2[nH]c3nc(O)nc-3cc2c1`, for which the values for the concentration for half-maximal inhibition (IC50) in assay [1] and in assay [3] were 20 nM and 10000 nM, respectively. In addition, the EC50 in assay [2] stood at 21000 nM.
For `CC(O)CCCOc1ccc2[nH]c3nc(O)nc-3cc2c1` (stereo not given), the IC50 in assay [1] came out at 100 nM. The same compound yielded a concentration giving a half-maximal response (EC50) in assay [2] of 70 nM.
The corresponding values for `COC(=O)CCCOc1ccc2nc3c(cc2c1)n(C)c(=O)n3C` are 40000 nM and 54700 nM.
Consider `O=C(O)CCCCCOc1ccc2[nH]c3nc(O)nc-3cc2c1`, for which the IC50 in assay [1] was 4 nM; in assay [3], 7000 nM. Also, the half-maximal effective concentration (EC50) in assay [2] stood at 950 nM.
In the case of `OCCCc1ccc2[nH]c3nc(O)nc-3cc2c1`, the IC50 in assay [1] amounted to 60 nM. The same compound registered an EC50 in assay [2] of 410 nM.
The corresponding values for `CN(C(=O)CCCCc1ccc2[nH]c3nc(O)nc-3cc2c1)C1CCCCC1` are 40 nM and 26 nM.
For `CN(C(=O)CCCCOc1ccc2nc3[nH]c(=O)[nH]c3cc2c1)C1CCCCCC1`, the IC50 in assay [1] was 0.4 nM; in assay [3], 5000 nM. The response in assay [2] was half-maximal at 2 nM (EC50).
As for `CCOCCOc1ccc2[nH]c3nc(O)nc-3cc2c1`, the IC50 in assay [1] is 50 nM. Also, the concentration for a half-maximal effect (EC50) in assay [2] was found to be 1290 nM.
Take `Cn1c(O)nc2nc3ccc(OCCCS(=O)(=O)c4ccccc4)cc3cc21`: the IC50 in assay [1] is 300 nM. Also, in assay [2], a half-maximal response (EC50) required 15100 nM.
For `OCCCOc1ccc2[nH]c3nc(O)nc-3cc2c1`, the results for the IC50 in assay [1] and in assay [3] were 9 nM and 50000 nM, respectively. The same compound displayed an EC50 in assay [2] of 150 nM.
Compound `O=C(CCCCc1ccc2[nH]c3nc(O)nc-3cc2c1)N1CCCCC1` had a concentration for half-maximal inhibition (IC50) in assay [1] of 60 nM. For the same compound, in assay [2], the EC50 was 170 nM.

Usually IC50 stands for the concentration that inhibits the measured activity by half. The term EC50 denotes the concentration at which the effect is half-maximal. Read a low EC50 as greater potency.
